Source: ChEMBL document CHEMBL2311279, “Discovery of a new series of [1,2,4]triazolo[4,3-a]quinoxalines as dual phosphodiesterase 2/phosphodiesterase 10 (PDE2/PDE10) inhibitors” (Bioorg Med Chem Lett, 2013)
Values belong to the compound of their own block, whether it stands above or below them.

Tests used:
[1] = Plasma concentration in Sprague-Dawley rat at 10 mg/kg, sc after 1 hr; assay type: ADME, organism-based; parameters: dose 10 mg/kg, route subcutaneous
Summary of the method: (§1)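 Male rats dosed once at 10 mg/kg, subcutaneously or orally. Vehicle was mostly 20% HP-b-CD at pH 4, with some dosing in 0.5% methocel suspension or H2O + tartaric acid. Brain (ng/g) and plasma (ng/mL) were sampled 1 h after dosing, and the brain/plasma ratio was derived from these. Values are geometric means of at least two runs ± SEM.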

[2] = biological target: 3',5'-cyclic-AMP phosphodiesterase 4A (Homo sapiens, UniProt P27815); test: Inhibition of human recombinant PDE4A expressed in Sf9 cells by scintillation proximity assay
[3] = biological target: cGMP-dependent 3',5'-cyclic phosphodiesterase (Homo sapiens, UniProt O00408); test: Inhibition of human recombinant PDE2A expressed in Sf9 cells by scintillation proximity assay
Hippocampus = test: Drug uptake in Wistar rat hippocampus at 0.03 mg/kg, iv after 2 to 30 mins; assay type: ADME, organism-based; parameters: dose 0.03 mg/kg, route intravenous; conditions: in vivo
Summary of the method: (§2)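 Male Wistar rats (180–200 g) received 0.03 mg/kg i.v. and were killed at 2, 5, 10 and 30 min, with 3 rats per time point. Brains were rapidly removed and dissected into striatum, hippocampus and whole cortex. Each region was homogenized by ultrasonic probe in 4 volumes of 75% acetonitrile and centrifuged, then drug was quantified by LC-MS.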

[4] = Drug level in Sprague-Dawley rat brain at 10 mg/kg, sc after 1 hr; assay type: ADME, organism-based; parameters: dose 10 mg/kg, route subcutaneous; conditions: read-out: Drug uptake; summary of the method: as §1
[5] = biological target: cGMP-inhibited 3',5'-cyclic phosphodiesterase 3A (Homo sapiens, UniProt Q14432); test: Inhibition of human recombinant PDE3A expressed in Sf9 cells by scintillation proximity assay
Cortex = test: Drug uptake in Wistar rat cortex at 0.03 mg/kg, iv after 2 to 30 mins; assay type: ADME, organism-based; parameters: dose 0.03 mg/kg, route intravenous; conditions: in vivo; summary of the method: as §2
[6] = biological target: High affinity cGMP-specific 3',5'-cyclic phosphodiesterase 9A (Homo sapiens, UniProt O76083); test: Inhibition of human recombinant PDE9A expressed in Sf9 cells by scintillation proximity assay
Phosphodiesterase 6 = test: Inhibition of human recombinant PDE6AB expressed in Sf9 cells by scintillation proximity assay
[7] = biological target: Dual 3',5'-cyclic-AMP and -GMP phosphodiesterase 11A (Homo sapiens, UniProt Q9HCR9); test: Inhibition of human recombinant PDE11A expressed in Sf9 cells by scintillation proximity assay
[8] = biological target: High affinity 3',5'-cyclic-AMP phosphodiesterase 7A (Homo sapiens, UniProt Q13946); test: Inhibition of human recombinant PDE7A expressed in Sf9 cells by scintillation proximity assay
[9] = biological target: cGMP-inhibited 3',5'-cyclic phosphodiesterase 3B (Homo sapiens, UniProt Q13370); test: Inhibition of human recombinant PDE3B expressed in Sf9 cells by scintillation proximity assay
[10] = Ratio of drug level brain to plasma in Sprague-Dawley rat at 10 mg/kg, sc after 1 hr; assay type: ADME, organism-based; parameters: dose 10 mg/kg, route subcutaneous; conditions: read-out: BPR; summary of the method: as §1
[11] = biological target: cGMP-specific 3',5'-cyclic phosphodiesterase (Homo sapiens, UniProt O76074); test: Inhibition of human recombinant PDE5A expressed in Sf9 cells by scintillation proximity assay
[12] = biological target: Dual specificity calcium/calmodulin-dependent 3',5'-cyclic nucleotide phosphodiesterase 1B (Homo sapiens, UniProt Q01064); test: Inhibition of human recombinant PDE1B expressed in Sf9 cells by scintillation proximity assay
Striatum = test: Drug uptake in Wistar rat striatum at 0.03 mg/kg, iv after 2 to 30 mins; assay type: ADME, organism-based; parameters: dose 0.03 mg/kg, route intravenous; conditions: in vivo; summary of the method: as §2
[13] = Plasma concentration in Wistar rat at 10 mg/kg, sc after 1 hr; assay type: ADME, organism-based; parameters: dose 10 mg/kg, route subcutaneous; summary of the method: as §1
[14] = Ratio of drug level brain to plasma in Wistar rat at 10 mg/kg, sc after 1 hr; assay type: ADME, organism-based; parameters: dose 10 mg/kg, route subcutaneous; conditions: read-out: BPR; summary of the method: as §1
[15] = Drug level in Wistar rat brain at 10 mg/kg, sc after 1 hr; assay type: ADME, organism-based; parameters: dose 10 mg/kg, route subcutaneous; conditions: read-out: Drug uptake; summary of the method: as §1
[16] = Selectivity ratio of IC50 for rat PDE10A to IC50 for human recombinant PDE2A
Summary of the method: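 Inhibition of rat PDE10A and human PDE2A enzymes measured in vitro. IC50 values are mean ± SD of at least two experiments unless otherwise specified. The ratio is rat PDE10A IC50 divided by human PDE2A IC50.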

[17] = Ratio of drug level brain to plasma in Wistar rat at 10 mg/kg, po after 1 hr; assay type: ADME, organism-based; parameters: dose 10 mg/kg, route oral; conditions: read-out: BPR; summary of the method: as §1
[18] = Drug level in Wistar rat brain at 10 mg/kg, po after 1 hr; assay type: ADME, organism-based; parameters: dose 10 mg/kg, route oral; conditions: read-out: Drug uptake; summary of the method: as §1
[19] = Plasma concentration in Wistar rat at 10 mg/kg, po after 1 hr; assay type: ADME, organism-based; parameters: dose 10 mg/kg, route oral; summary of the method: as §1
[20] = Drug level in Sprague-Dawley rat brain at 10 mg/kg, po after 1 hr; assay type: ADME, organism-based; parameters: dose 10 mg/kg, route oral; conditions: read-out: Drug uptake; summary of the method: as §1
[21] = Ratio of drug level brain to plasma in Sprague-Dawley rat at 10 mg/kg, po after 1 hr; assay type: ADME, organism-based; parameters: dose 10 mg/kg, route oral; conditions: read-out: BPR; summary of the method: as §1
[22] = Plasma concentration in Sprague-Dawley rat at 10 mg/kg, po after 1 hr; assay type: ADME, organism-based; parameters: dose 10 mg/kg, route oral; summary of the method: as §1

Chain of cGMP-dependent 3',5'-cyclic phosphodiesterase (O00408 whole entry): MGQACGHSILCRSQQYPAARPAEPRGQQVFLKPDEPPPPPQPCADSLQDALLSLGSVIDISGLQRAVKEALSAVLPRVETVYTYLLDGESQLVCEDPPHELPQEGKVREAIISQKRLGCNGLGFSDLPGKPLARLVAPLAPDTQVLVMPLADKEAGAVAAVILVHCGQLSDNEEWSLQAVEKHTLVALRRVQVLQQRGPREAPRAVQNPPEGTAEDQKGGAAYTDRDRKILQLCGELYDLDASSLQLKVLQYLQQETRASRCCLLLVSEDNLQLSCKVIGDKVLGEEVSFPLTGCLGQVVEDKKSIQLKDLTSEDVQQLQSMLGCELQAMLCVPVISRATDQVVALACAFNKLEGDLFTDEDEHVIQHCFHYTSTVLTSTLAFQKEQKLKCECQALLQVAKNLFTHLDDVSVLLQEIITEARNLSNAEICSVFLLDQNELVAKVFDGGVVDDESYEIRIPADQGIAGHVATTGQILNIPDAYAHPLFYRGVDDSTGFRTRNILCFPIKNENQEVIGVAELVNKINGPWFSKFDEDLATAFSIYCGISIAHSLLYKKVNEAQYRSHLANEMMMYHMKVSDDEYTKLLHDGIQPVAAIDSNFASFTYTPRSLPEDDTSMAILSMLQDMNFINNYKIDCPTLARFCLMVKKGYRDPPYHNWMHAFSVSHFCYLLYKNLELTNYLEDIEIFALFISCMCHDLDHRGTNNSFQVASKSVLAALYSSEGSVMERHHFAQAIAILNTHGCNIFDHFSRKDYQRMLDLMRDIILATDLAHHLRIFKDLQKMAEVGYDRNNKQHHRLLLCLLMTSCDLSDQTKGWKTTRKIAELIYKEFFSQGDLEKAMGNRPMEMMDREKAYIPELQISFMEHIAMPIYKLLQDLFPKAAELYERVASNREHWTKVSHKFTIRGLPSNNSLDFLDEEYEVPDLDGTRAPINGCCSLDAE
Chain of Dual 3',5'-cyclic-AMP and -GMP phosphodiesterase 11A (Q9HCR9 whole entry): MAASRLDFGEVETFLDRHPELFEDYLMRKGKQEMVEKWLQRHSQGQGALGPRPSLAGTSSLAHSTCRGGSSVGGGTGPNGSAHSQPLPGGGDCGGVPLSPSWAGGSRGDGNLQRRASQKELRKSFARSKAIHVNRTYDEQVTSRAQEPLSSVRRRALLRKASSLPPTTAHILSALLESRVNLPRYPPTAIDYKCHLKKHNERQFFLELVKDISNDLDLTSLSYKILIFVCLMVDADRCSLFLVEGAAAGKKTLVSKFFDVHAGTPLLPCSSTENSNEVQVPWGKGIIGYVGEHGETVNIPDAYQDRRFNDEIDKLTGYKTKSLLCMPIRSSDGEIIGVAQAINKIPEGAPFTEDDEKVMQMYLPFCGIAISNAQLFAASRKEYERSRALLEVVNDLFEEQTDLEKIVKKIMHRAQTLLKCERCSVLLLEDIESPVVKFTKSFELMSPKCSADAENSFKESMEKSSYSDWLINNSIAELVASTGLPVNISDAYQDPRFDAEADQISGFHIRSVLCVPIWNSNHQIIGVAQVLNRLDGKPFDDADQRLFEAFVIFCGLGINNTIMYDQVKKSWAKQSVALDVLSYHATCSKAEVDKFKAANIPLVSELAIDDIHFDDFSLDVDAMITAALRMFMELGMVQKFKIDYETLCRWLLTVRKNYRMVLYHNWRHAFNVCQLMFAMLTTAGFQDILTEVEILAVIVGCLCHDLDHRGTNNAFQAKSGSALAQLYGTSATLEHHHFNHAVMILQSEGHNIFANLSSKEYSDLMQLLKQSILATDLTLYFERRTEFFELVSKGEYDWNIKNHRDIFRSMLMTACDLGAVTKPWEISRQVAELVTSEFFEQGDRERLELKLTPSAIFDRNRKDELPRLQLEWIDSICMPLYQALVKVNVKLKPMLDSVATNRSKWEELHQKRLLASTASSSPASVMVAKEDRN
Chain of 3',5'-cyclic-AMP phosphodiesterase 4A (P27815 whole entry): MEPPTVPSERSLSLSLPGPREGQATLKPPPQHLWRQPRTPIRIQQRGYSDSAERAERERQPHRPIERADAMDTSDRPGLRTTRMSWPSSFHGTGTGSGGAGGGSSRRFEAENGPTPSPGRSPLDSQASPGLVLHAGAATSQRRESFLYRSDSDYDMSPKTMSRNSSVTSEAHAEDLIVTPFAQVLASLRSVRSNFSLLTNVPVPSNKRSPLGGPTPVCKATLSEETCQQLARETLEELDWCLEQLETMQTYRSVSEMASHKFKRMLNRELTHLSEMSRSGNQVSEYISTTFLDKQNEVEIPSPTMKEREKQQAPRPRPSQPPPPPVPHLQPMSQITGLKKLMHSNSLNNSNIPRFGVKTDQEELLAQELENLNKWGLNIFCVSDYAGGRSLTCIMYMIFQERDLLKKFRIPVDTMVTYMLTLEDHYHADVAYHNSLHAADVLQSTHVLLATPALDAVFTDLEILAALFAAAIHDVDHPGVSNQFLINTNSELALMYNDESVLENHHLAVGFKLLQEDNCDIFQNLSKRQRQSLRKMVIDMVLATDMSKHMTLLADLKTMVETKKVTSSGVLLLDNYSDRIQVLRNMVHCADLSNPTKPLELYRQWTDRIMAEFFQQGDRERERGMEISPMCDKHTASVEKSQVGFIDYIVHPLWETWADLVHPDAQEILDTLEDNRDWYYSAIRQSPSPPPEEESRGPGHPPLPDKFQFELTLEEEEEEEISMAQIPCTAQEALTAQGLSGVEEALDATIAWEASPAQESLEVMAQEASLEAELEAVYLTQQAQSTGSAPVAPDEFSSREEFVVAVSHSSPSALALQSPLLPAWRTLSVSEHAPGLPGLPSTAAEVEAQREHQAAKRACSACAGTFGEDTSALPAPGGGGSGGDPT
Chain of High affinity 3',5'-cyclic-AMP phosphodiesterase 7A (Q13946 whole entry): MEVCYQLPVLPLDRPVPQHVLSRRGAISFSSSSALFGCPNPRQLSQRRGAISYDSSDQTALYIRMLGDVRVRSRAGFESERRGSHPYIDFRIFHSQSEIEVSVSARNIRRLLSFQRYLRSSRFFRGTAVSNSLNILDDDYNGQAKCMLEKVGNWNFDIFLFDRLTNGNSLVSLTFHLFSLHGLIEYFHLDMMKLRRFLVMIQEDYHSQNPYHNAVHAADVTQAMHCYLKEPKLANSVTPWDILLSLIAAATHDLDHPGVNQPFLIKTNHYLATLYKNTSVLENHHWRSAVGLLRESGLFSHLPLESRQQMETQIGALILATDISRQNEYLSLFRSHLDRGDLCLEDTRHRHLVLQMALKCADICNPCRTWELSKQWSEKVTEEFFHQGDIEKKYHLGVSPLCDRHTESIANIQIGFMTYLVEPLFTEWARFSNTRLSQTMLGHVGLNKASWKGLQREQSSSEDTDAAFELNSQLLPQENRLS
Chain of High affinity cGMP-specific 3',5'-cyclic phosphodiesterase 9A (O76083 whole entry): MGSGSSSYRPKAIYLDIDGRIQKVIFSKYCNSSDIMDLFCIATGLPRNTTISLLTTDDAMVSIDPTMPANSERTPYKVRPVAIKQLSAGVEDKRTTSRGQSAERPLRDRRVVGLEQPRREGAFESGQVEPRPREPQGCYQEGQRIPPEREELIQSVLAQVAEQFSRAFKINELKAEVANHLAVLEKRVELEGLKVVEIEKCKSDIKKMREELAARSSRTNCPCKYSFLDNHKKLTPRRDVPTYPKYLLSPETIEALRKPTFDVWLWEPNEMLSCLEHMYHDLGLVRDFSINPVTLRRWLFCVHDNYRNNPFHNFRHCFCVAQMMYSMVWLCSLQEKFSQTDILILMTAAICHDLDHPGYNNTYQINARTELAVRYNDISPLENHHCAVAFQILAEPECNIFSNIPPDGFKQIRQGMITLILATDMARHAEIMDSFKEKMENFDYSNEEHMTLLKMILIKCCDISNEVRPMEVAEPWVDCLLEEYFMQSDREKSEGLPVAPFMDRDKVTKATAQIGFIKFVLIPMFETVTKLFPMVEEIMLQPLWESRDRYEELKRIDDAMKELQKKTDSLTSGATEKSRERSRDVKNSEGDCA
Chain of cGMP-inhibited 3',5'-cyclic phosphodiesterase 3A (Q14432 whole entry): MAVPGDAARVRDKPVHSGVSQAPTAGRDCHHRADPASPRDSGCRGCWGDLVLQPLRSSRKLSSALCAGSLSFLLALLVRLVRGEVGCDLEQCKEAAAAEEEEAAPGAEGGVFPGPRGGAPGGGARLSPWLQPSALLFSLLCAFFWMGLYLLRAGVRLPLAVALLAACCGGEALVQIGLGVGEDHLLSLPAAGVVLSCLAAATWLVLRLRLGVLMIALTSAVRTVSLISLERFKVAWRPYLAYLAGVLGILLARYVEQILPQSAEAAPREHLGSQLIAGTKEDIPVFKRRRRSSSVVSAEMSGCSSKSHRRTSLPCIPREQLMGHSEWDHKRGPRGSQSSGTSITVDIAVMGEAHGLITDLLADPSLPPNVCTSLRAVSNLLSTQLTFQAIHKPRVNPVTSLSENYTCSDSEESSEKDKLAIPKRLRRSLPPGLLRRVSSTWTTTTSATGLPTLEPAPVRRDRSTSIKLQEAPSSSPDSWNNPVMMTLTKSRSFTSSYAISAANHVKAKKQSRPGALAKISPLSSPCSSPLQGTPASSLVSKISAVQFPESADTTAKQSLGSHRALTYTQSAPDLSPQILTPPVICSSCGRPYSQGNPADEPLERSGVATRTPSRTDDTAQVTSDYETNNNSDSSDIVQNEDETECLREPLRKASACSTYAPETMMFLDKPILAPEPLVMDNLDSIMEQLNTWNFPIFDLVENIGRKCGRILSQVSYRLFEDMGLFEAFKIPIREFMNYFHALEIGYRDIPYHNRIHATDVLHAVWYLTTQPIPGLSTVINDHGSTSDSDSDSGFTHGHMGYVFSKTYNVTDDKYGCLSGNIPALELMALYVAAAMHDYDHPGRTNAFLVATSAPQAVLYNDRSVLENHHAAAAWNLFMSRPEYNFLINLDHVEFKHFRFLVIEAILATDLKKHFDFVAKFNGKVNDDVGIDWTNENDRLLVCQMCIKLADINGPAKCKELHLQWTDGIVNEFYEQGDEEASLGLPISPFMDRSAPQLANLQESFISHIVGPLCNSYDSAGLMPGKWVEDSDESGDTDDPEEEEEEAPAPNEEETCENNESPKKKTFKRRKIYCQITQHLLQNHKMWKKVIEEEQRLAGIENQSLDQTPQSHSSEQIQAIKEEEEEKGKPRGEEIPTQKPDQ

- concentration at 1 h [1]: 299 ng/mL
- IC50 [2]: > 10000 nM
- IC50 [3]: 2.8 nM
- Drug uptake (Hippocampus): Active
- concentration at 1 h [4]: 189 ng/g
- IC50 [5]: 7760 nM
- Drug uptake (Cortex): Active
- IC50 [6]: > 10000 nM
- IC50 (Phosphodiesterase 6): 2280 nM
- IC50 [7]: > 10000 nM
- IC50 [8]: 1910 nM
- IC50 [9]: > 10000 nM
- Kp at 1 h [10]: 0.62
- IC50 [11]: > 10000 nM
- IC50 [12]: 4900 nM
- Drug uptake (Striatum): Active
SMILES: Cc1nc2ccc(CN3CCOCC3)cc2n2c(-c3ccccc3Cl)nnc12

- concentration at 1 h [13]: 569 ng/mL
- Kp at 1 h [14]: 0.18
- concentration at 1 h [15]: 99 ng/g
SMILES: Cc1nc2ccc(CN3CCCC(CO)C3)cc2n2c(-c3ccccc3Cl)nnc12 (centres undefined)

- IC50 [3]: 19 nM
SMILES: Cc1nc2ccc(C(=O)N(C)Cc3ccccc3)cc2n2c(-c3ccccc3Cl)nnc12

- IC50 [3]: 263 nM
SMILES: CCNC(=O)c1ccc2nc(C)c3nnc(-c4ccccn4)n3c2c1

- IC50 [3]: 9.7 nM
SMILES: Cc1nc2ccc(CN3CCC(O)CC3)cc2n2c(-c3ccccc3Cl)nnc12

- IC50 [3]: 28 nM
SMILES: CCNC(=O)c1ccc2nc(C)c3nnc(-c4cccnc4OC)n3c2c1

- IC50 [3]: 2.8 nM
SMILES: CCNC(=O)c1ccc2nc(C)c3nnc(-c4ccccc4F)n3c2c1

- IC50 [3]: 0.38 nM
- Ratio IC50 [16]: 32
SMILES: Cc1nc2ccc(C(=O)NCc3ccccc3)cc2n2c(-c3ccccc3Cl)nnc12

- IC50 [3]: 4.4 nM
SMILES: CCOC(=O)c1ccc2nc(C)c3nnc(-c4ccccc4Cl)n3c2c1

- IC50 [3]: 7.1 nM
SMILES: Cc1nc2ccc(CN3CCN(C)CC3)cc2n2c(-c3ccccc3Cl)nnc12

- Kp at 1 h [17]: 0.11
- concentration at 1 h [18]: 185 ng/g
- concentration at 1 h [19]: 1880 ng/mL
SMILES: CCNC(=O)c1ccc2nc(C)c3nnc(-c4ccccc4Cl)n3c2c1

- concentration at 1 h [1]: 845 ng/mL
- concentration at 1 h [4]: 628 ng/g
- Kp at 1 h [10]: 0.73
SMILES: CCNCc1ccc2nc(C)c3nnc(-c4ccccc4Cl)n3c2c1

- concentration at 1 h [1]: 2800 ng/mL
- concentration at 1 h [4]: 98 ng/g
- Kp at 1 h [10]: 0.036
SMILES: CCNC(=O)c1ccc2nc(C)c3nnc(-c4cnccc4C)n3c2c1

- IC50 [3]: 5.9 nM
SMILES: CCNC(=O)c1ccc2nc(C)c3nnc(-c4ccccc4OC)n3c2c1

- concentration at 1 h [13]: 1070 ng/mL
- IC50 [3]: 2.2 nM
- Kp at 1 h [14]: 0.14
- concentration at 1 h [15]: 143 ng/g
SMILES: Cc1nc2ccc(C(=O)NCCN3CCCC3)cc2n2c(-c3ccccc3Cl)nnc12

- IC50 [3]: 1.7 nM
SMILES: Cc1nc2ccc(C(=O)NCCc3ccccc3)cc2n2c(-c3ccccc3Cl)nnc12

- concentration at 1 h [20]: 16 ng/g
- Kp at 1 h [21]: 0.034
- concentration at 1 h [22]: 467 ng/mL
SMILES: CCNC(=O)c1ccc2nc(C)c3nnc(-c4cncc(OC)c4)n3c2c1

- concentration at 1 h [13]: 2540 ng/mL
- Kp at 1 h [14]: 0.034
- concentration at 1 h [15]: 88 ng/g
SMILES: Cc1nc2ccc(C(=O)NCCN3CCOCC3)cc2n2c(-c3ccccc3Cl)nnc12
